The source made the active and inactive calls. The calls are words filed in the database; no cut-off is given here.
Experiments:
Carboxypeptidase A4 = target: T1, Carboxypeptidase A4 (Homo sapiens, UniProt Q9UI42); test: Inhibition of human CPA4 using AAFP as substrate preincubated for 45 mins to 2 hrs measured at 30 sec intervals for 15 mins by UV/vis-spectrophotometry
T1 sequence (Q9UI42 whole entry): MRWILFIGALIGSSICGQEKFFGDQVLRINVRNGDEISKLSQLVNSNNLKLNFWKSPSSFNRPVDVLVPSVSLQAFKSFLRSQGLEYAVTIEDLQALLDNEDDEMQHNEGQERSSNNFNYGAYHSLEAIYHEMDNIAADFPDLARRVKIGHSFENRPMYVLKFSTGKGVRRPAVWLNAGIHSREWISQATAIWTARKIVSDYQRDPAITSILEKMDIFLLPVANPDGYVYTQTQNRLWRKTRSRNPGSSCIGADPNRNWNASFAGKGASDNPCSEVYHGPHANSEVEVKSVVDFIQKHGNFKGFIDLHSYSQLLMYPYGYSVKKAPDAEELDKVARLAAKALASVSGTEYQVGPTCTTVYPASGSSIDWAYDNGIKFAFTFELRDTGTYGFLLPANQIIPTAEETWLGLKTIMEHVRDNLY
Outline: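 Enzyme was hCPA4 at 4.3x10-8 M, with 1.0x10-4 M AAFP and detection at 355 nm. Inhibitor and enzyme were preincubated 45 min at 37 °C, then initial velocities were taken over 15 min (30 sec reads), in triplicate. Kiapp was obtained from the tight-binding fit.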

Carboxypeptidase A1 = target: T2, Carboxypeptidase A1 (Homo sapiens, UniProt P15085); test: Inhibition of human CPA1 using AAFP as substrate preincubated for 45 mins to 2 hrs measured at 30 sec intervals for 15 mins by UV/vis-spectrophotometry
T2 sequence (P15085 whole entry): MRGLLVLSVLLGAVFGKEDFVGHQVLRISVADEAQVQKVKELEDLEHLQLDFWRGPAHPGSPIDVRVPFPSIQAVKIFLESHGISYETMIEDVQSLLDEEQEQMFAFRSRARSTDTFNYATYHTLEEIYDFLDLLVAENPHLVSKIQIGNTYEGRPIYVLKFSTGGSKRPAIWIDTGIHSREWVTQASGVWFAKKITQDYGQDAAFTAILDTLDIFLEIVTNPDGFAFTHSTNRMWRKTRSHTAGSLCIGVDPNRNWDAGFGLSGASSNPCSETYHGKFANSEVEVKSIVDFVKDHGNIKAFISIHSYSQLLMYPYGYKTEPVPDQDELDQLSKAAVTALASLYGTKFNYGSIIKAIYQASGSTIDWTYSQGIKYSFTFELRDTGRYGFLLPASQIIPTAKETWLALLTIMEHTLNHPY
Outline: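 hCPA1 was used at 1.0x10-8 M with AAFP substrate at 1.0x10-4 M, read at 355 nm. Enzyme and inhibitor were preincubated 45 min at 37 °C before substrate was added. Initial velocities were read every 30 sec for 15 min, in triplicate. Apparent Ki came from a fit to the tight-binding equation.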

Carboxypeptidase A2 = target: T3, Carboxypeptidase A2 (Homo sapiens, UniProt P48052); test: Inhibition of human CPA2 using AAFP as substrate preincubated for 45 mins to 2 hrs measured at 30 sec intervals for 15 mins by UV/vis-spectrophotometry
T3 sequence (P48052 whole entry): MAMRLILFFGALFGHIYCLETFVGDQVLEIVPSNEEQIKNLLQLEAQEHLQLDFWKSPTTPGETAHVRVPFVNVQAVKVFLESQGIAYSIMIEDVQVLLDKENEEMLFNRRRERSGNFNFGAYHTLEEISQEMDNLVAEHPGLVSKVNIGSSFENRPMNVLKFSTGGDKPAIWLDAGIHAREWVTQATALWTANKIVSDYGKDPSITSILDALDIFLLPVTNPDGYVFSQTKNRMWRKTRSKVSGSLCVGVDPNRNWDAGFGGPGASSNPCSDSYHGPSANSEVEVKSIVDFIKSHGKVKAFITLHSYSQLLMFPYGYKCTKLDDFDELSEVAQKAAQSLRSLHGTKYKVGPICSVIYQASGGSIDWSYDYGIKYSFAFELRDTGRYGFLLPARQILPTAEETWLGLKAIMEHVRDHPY
Outline: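 hCPA2 was used at 3.0x10-8 M with AAFP substrate at 1.0x10-4 M, read at 355 nm, in 20 mM Tris-HCl pH 7.5, 500 mM NaCl, 1% DMSO, 0.05% Brij-35. After a 45 min preincubation at 37 °C, initial rates were followed at 30 sec intervals for 15 min, in triplicate. Kiapp was fitted by the tight-binding equation.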

Carboxypeptidase B = Carboxypeptidase B (Homo sapiens, UniProt P15086); test: Inhibition of human CPB1 using AAFA as substrate preincubated for 45 mins to 2 hrs measured at 30 sec intervals for 15 mins by UV/vis-spectrophotometry
Sequence of Carboxypeptidase B (P15086 whole entry): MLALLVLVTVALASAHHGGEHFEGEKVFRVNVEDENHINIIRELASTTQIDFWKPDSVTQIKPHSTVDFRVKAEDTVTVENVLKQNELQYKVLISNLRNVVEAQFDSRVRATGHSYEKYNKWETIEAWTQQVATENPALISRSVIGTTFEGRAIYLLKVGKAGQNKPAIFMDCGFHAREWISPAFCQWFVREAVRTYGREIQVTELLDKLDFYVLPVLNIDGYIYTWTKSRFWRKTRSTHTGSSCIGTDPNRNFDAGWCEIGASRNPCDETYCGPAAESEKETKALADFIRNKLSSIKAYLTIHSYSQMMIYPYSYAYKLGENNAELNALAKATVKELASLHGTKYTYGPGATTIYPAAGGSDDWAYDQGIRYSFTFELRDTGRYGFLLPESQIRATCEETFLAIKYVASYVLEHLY
Outline: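 hCPB1 was used at 6.0x10-9 M with 1.0x10-4 M AAFA, read at 355 nm. After 45 min preincubation with inhibitor at 37 °C, residual activity at varied inhibitor concentrations was followed for 15 min at 30 sec intervals, in triplicate. Kiapp was fitted with the tight-binding equation.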

[1] = target: T4, Carboxypeptidase D (Homo sapiens) (UniProt O75976); test: Inhibition of human CPD at 1 nM to 1 mM using AAFA as substrate preincubated for 45 mins to 2 hrs measured at 30 sec intervals for 15 mins by UV/vis-spectrophotometry
T4 sequence (whole entry): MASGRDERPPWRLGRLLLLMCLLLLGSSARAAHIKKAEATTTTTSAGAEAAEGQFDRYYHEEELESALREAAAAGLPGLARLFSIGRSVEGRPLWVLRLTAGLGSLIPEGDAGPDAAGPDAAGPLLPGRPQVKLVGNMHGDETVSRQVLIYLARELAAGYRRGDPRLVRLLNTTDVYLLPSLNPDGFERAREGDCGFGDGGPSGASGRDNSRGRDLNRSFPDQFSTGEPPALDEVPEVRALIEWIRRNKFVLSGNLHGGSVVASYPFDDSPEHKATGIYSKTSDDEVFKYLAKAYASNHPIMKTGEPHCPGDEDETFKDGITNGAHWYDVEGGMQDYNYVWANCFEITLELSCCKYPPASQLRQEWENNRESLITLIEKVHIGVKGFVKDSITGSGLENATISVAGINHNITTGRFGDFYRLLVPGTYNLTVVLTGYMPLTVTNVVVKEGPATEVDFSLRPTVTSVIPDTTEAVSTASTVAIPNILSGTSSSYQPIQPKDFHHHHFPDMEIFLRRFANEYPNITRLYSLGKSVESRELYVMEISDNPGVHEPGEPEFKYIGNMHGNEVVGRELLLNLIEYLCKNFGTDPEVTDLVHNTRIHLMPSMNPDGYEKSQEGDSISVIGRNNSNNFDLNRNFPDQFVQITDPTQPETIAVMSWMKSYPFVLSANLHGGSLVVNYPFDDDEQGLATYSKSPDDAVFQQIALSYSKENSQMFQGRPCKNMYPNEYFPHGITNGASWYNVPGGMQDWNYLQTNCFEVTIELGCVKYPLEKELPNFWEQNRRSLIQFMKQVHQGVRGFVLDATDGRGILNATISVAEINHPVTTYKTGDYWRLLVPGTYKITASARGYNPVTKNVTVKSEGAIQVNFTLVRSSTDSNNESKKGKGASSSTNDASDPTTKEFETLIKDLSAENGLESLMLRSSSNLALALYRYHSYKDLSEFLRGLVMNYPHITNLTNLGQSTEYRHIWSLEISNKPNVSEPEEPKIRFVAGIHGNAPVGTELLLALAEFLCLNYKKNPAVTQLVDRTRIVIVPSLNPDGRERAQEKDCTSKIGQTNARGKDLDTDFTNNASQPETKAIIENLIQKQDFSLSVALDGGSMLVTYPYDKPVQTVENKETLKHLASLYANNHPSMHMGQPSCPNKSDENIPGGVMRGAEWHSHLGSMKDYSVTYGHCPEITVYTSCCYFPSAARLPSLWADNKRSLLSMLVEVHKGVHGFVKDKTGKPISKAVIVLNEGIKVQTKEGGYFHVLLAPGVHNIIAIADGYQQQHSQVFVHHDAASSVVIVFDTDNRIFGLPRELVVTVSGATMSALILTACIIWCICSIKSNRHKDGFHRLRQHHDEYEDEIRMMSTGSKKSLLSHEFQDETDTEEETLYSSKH
Outline: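 hCPD was used at 2.0x10-8 M with AAFA substrate at 1.0x10-4 M, monitored at 355 nm. Buffer was 20 mM Tris-HCl pH 7.5, 100 mM NaCl, 1% DMSO, 0.05% Brij-35. Preincubation was 45 min at 37 °C. Residual activity at a range of inhibitor concentrations was measured from initial rates (30 sec reads, 15 min), in triplicate. Kiapp came from the tight-binding fit.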

- Ki (Carboxypeptidase A4): 390 pM
- Ki (Carboxypeptidase A1): 40 pM
- Ki (Carboxypeptidase A2): 1000 pM
- Ki (Carboxypeptidase B): 120 pM
- inhibition [1]: inactive
Structure (SMILES): CC(=O)N[C@@H](CC(C)C)C(=O)N[C@@H](Cc1ccccc1)P(=O)(O)C[C@@H](Cc1ccccc1)C(=O)O

Source: ChEMBL document CHEMBL4411328, “Synthesis and Structural/Functional Characterization of Selective M14 Metallocarboxypeptidase Inhibitors Based on Phosphinic Pseudopeptide Scaffold: Implications on the Design of Specific Optical Probes” (J Med Chem, 2019)
